Here are results for 20 compounds from ChEMBL document CHEMBL3352496, “Design, synthesis and evaluation of novel triazole core based P-glycoprotein-mediated multidrug resistance reversal agents” (Bioorg Med Chem, 2014).

pIC50: −log10 of the molar value. Structures can show the parent of a compound that is named as a salt.

Series [1] is described as follows: Reversal of P-gp-mediated multidrug resistance in human K562/A02 cells assessed as reduction of adriamycin IC50 at 5 uM after 48 hrs by MTT assay. Type of series: cell-based. The following applies: K562/A02, 48 h. The gist of the method: (§1)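 MTT on K562/A02 cells exposed to a series of adriamycin concentrations, with or without modulator at 5 µM; 0.1% DMSO as solvent control. Reversal fold = adriamycin IC50 without modulator / IC50 with modulator.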
(Tetrazolium assays rely on reduction of a dye to a coloured formazan, in cell work by metabolically active cells.)

Series [2] can be described thus: Resistance factor, ratio of adriamycin IC50 for human K562/A02 cells over-expressing Pgp to adriamycin IC50 for human K562/A02 cells over-expressing Pgp in presence of 5 uM compound. Type of series: functional. The gist of the method:
as §1

Series [3] can be described thus: Cytotoxicity against human K562/A02 cells at 5 uM after 48 hrs by MTT assay. Type of series: cell-based. The following applies: k562/a02, 48 h. A digest of the protocol: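 Adriamycin-selected K562/A02 cells given test compound alone at 5 µM for 48 h; cytotoxicity scored by MTT as intrinsic growth inhibition.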
Series [4] is described as follows: Cytotoxicity against human K562/A02 cells after 48 hrs by MTT assay. Type of series: functional, cell-based. The following applies: K562/A02, 48 h.
Series [5] in a line: Reversal of P-gp-mediated multidrug resistance in human K562/A02 cells assessed as reduction of adriamycin IC50 at 2.5 uM after 48 hrs by MTT assay. The format is cell-based. Conditions: K562/A02, 48 h. The gist of the method: (§2)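 K562/A02 (P-gp-overexpressing) cells given graded adriamycin plus modulator at 2.5, 1.25, 0.625, 0.31, 0.156, 0.078 or 0.04 µM; verapamil 2.5 µM as positive control; adriamycin IC50 by MTT. Reversal fold = IC50 without modulator / IC50 with modulator. Two to three experiments, mean ± SEM.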

Series [6] is described as follows: Resistance factor, ratio of adriamycin IC50 for human K562/A02 cells over-expressing Pgp to adriamycin IC50 for human K562/A02 cells over-expressing Pgp in presence of 2.5 uM compound. The format is functional. The gist of the method:
as §2

Series [7] can be described thus: Reversal of P-gp-mediated multidrug resistance in human K562/A02 cells assessed as reduction of adriamycin IC50 at 5 uM incubated for 24 hrs prior to adriamycin treatment measured after 48 hrs by MTT assay. Type of series: cell-based. The gist of the method:
(§3)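 K562/A02 cells incubated 24 h with 5 µM modulator, verapamil or vehicle, then washed with growth medium. […] Reversal fold = IC50 without modulator / IC50 with modulator. Two to three experiments, mean ± SEM.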

A short description of series [8]: Reversal of P-gp-mediated multidrug resistance in human K562/A02 cells assessed as reduction of adriamycin IC50 at 5 uM incubated for 24 hrs followed by adriamycin treatment post compound washout measured after 48 hrs by MTT assay. The format is cell-based. The gist of the method:
as §3

Series [9] can be described thus: Reversal of P-gp-mediated multidrug resistance in human K562/A02 cells assessed as reduction of adriamycin IC50 at 5 uM incubated for 24 hrs followed by adriamycin treatment 6 hrs post compound washout measured after 48 hrs by MTT assay. Type of series: cell-based. The gist of the method: as §3
The nature of series [10]: Reversal of P-gp-mediated multidrug resistance in human K562/A02 cells assessed as reduction of adriamycin IC50 at 5 uM incubated for 24 hrs followed by adriamycin treatment 12 hrs post compound washout measured after 48 hrs by MTT assay. Type of series: cell-based. The gist of the method: as §3
Series [11] can be described thus: Resistance factor, ratio of adriamycin IC50 for human K562/A02 cells over-expressing Pgp to adriamycin IC50 for human K562/A02 cells over-expressing Pgp in presence of 5 uM compound incubated for 24 hrs prior to adriamycin treatment. Type of series: functional. A digest of the protocol: as §3
Series [12] is described as follows: Resistance factor, ratio of adriamycin IC50 for human K562/A02 cells over-expressing Pgp to adriamycin IC50 for human K562/A02 cells over-expressing Pgp in presence of 5 uM compound incubated for 24 hrs followed by adriamycin treatment post compound washout. Type of series: functional. A digest of the protocol: as §3

For orientation: pIC50 means the negative decadic logarithm of the IC50, by convention in mol/L. Regarding `COc1cc2c(cc1OC)CN(CCn1cc(COc3ccccc3NC(=O)c3ccc(C#N)cc3)nn1)CC2`, in series [1], the pIC50 was 4.84. The “Ratio IC50” value in series [2] is listed as 3.6. Moreover, the Activity in series [3] is on record as below 10%.
Turning to `COc1cc2c(cc1OC)CN(CCn1cc(COc3ccccc3NC(=O)c3ccc(C)cc3)nn1)CC2`, the negative-log IC50 (pIC50) in [1] was 5.14. In series [2], the “Ratio IC50” value came out at 7.5. Moreover, the Activity in series [3] was below 10%.
As for `COc1cccc2c1C(=O)c1c(O)c3c(c(O)c1C2=O)C[C@@](O)(C(=O)CO)C[C@@H]3O[C@H]1C[C@H](N)[C@H](O)[C@H](C)O1` [DOXORUBICIN HYDROCHLORIDE], the pIC50 in series [4] is 4.27.
As for `COc1cc2c(cc1OC)CN(CCn1cc(COc3ccccc3NC(=O)c3cccc(C)c3)nn1)CC2`, the pIC50 in [1] is 5.15. Further, the “Ratio IC50” value in series [2] worked out at 7.6. The compound further returned an Activity in [3] below 10%.
`COc1cc2c(cc1OC)CN(CCn1cc(COc3ccccc3NC(=O)c3ccc(N(C)C)cc3)nn1)CC2`: the negative logarithm of the IC50 (pIC50) in [1] was 5.03. Also, the “Ratio IC50” value in series [2] is reported as 5.8. The compound further came in with an Activity in series [3] below 10%.
The matching figures for `COc1cc2c(cc1OC)CN(CCn1cc(COc3ccccc3NC(=O)c3cnc4ccccc4c3)nn1)CC2`: 5.05, 6.1 and below 10%.
The corresponding values for `COc1cc2c(cc1OC)CN(CCn1cc(COc3ccccc3NC(=O)c3ccccc3OC)nn1)CC2` are 5.17, 8.1 and below 10%.
In the case of `COc1cc(OC)cc(C(=O)Nc2ccccc2OCc2cn(CCN3CCc4cc(OC)c(OC)cc4C3)nn2)c1`, the pIC50 in series [1] was 4.86. In addition, the “Ratio IC50” value in [2] was 3.9. The same compound showed an Activity in series [3] below 10%.
Turning to `COc1ccc(CCN(C)CCCC(C#N)(c2ccc(OC)c(OC)c2)C(C)C)cc1OC` (stereo not given) [VERAPAMIL], the pIC50 in series [1] is 5.17; in series [5], 4.80; in series [7] it was 5.02; in series [8], 4.39; in series [9], below 4.10; in series [10], below 4.10. The “Ratio IC50” value in series [2] came to 8.7; in [6], 3.4; in series [11] it was 8.4; in [12] it was 1.9.
Consider `COc1cc2c(cc1OC)CN(CCn1cc(COc3ccccc3NC(=O)c3ccccc3[N+](=O)[O-])nn1)CC2`, for which, in series [1], the pIC50 is 4.81. Further, the “Ratio IC50” value in series [2] amounted to 3.5. The compound also registered an Activity in series [3] below 10%.
The matching figures for `COc1ccc(C(=O)Nc2ccccc2OCc2cn(CCN3CCc4cc(OC)c(OC)cc4C3)nn2)cc1OC`: 5.19, 8.4 and below 10%.
`COc1cc2c(cc1OC)CN(CCn1cc(COc3ccccc3NC(=O)c3ccc(Cl)cc3)nn1)CC2`: in series [1], the pIC50 was 5.28. The “Ratio IC50” value in series [2] was 10.4. Also, the Activity in series [3] is reported as below 10%.
Take `COc1cc2c(cc1OC)CN(CCn1cc(COc3ccccc3NC(=O)c3cccnc3)nn1)CC2`: in [1], the negative-log IC50 (pIC50) is 4.72. Also, in [2], the “Ratio IC50” value was found to be 2.9. The compound also showed an Activity in series [3] below 10%.
The corresponding values for `COc1cc2c(cc1OC)CN(CCn1cc(COc3ccccc3NC(=O)c3cccc(Cl)c3)nn1)CC2` are 4.96, 4.9 and below 10%.
Take `COc1cc2c(cc1OC)CN(CCn1cc(COc3ccccc3NC(=O)c3ccccc3)nn1)CC2`: in series [1], the pIC50 is 4.97. In series [2], the “Ratio IC50” value worked out at 5. In series [3], this compound registered an Activity below 10%.
On to `COc1cc2c(cc1OC)CN(CCn1cc(COc3ccccc3NC(=O)c3ccc4ccccc4n3)nn1)CC2`, for which, in series [1], the pIC50 is 5.28. For the same compound, the “Ratio IC50” value in series [2] is reported as 10.4. The compound further returned an Activity in series [3] below 10%.
`COc1ccc(C(=O)Nc2ccccc2OCc2cn(CCN3CCc4cc(OC)c(OC)cc4C3)nn2)cc1`: the pIC50 in series [1] is 5.20. For the same compound, in [2], the “Ratio IC50” value came to 8.7. Besides, in series [3], the Activity is given as below 10%.
In the case of `COc1cc2c(cc1OC)CN(CCn1cc(COc3ccccc3NC(=O)c3cccc([N+](=O)[O-])c3)nn1)CC2`, the negative-log IC50 (pIC50) in [1] was 4.82. The “Ratio IC50” value in [2] is reported as 3.6. This compound also displayed an Activity in [3] below 10%.
Turning to `COc1cccc(C(=O)Nc2ccccc2OCc2cn(CCN3CCc4cc(OC)c(OC)cc4C3)nn2)c1`, the pIC50 in [1] is 5.01. Besides, the “Ratio IC50” value in [2] amounted to 5.6. The Activity in [3] is below 10%.
For the compound `COc1cc2c(cc1OC)CN(CCn1cc(COc3ccccc3NC(=O)c3cc(OC)c(OC)c(OC)c3)nn1)CC2`, the pIC50 in series [1] is 5.49. Further, in [2], the “Ratio IC50” value came out at 16.8. Further, the Activity in series [3] is recorded as below 10%.
